iPSC survival up: hiPSC single-cell survival enhancement | survival enhancement, % at 20 µM | ATPlite luminescence; 100% = ROCK inhibitor wells, 0% = DMSO | AID 602274 | 360,000 tested, 0.044% active; in the data active means survival enhancement above about 18%;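 further: cells exposed to compounds for 16 hours before the ATP read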
SKN-1 inh: inhibitors of C. elegans SKN-1; inhibition, % at 21.8 µM; AID 624304; 360,000 tested, 0.49% active; C. elegans VP596 Pgst-4::GFP/RFP ratio, acrylamide-induced, 24 h;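 active means interference check ratio from 0.5 to 1.5 plus GFP to RFP signal ratio inhibition reaching or exceeding a fixed threshold, cut at about 30% in these data, passing the limit was not always enough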
PREPL inh: inhibits the human prolyl oligopeptidase-like enzyme; Q4J6C6; recombinant PREPL, fluorescence polarization activity-based probe; inhibition, % at 5.96 µM; 320,000 tested, 0.68% active; in the data active means inhibition above about 43%;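 further: 0% = enzyme with DMSO and 100% = wells lacking enzyme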
Target sequence (Q4J6C6 whole entry, looked up): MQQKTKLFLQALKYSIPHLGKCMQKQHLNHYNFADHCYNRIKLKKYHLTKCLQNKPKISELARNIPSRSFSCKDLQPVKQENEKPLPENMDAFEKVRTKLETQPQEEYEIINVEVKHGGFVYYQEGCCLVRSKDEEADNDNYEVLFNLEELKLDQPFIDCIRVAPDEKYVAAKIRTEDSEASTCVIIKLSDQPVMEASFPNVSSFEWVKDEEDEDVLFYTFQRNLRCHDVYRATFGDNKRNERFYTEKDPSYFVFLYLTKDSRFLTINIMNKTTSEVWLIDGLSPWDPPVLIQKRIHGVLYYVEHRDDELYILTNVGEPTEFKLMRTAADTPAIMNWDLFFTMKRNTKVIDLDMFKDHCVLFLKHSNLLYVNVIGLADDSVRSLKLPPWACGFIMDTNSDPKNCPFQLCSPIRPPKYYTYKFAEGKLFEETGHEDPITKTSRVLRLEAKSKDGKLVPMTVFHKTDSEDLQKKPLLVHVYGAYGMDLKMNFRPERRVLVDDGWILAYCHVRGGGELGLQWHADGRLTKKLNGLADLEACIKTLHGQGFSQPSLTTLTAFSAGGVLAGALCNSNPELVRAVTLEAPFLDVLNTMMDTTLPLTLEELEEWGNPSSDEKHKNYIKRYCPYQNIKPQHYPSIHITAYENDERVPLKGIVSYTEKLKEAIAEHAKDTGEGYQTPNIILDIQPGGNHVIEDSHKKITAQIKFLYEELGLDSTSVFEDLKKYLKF
MT1-MMP act inh: MT1-MMP (human) activation inhibition; P50281; HT1080 RFP-PRO-GFP cells, GFP/RFP ratio fluorescence, overnight; percent of plate control window, DMSO zero; GFP/RFP ratio change, % at 20 µM; 360,000 tested, 0.061% active;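 active means GFP/RFP ratio change of at least 30% with cell ATP level not reduced by more than half and red fluorescence within 50% of control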
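Read-out: GFP/RFP fluorescence ratio; Test system: RFP-PRO-GFP reporter HT1080 cells; Compound dosing: single-point 20 µM compound, 1% DMSO; Times: overnight compound exposure at 37 °C.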
eLon inh: inhibitors of E. coli Lon protease. AID 602123. P0A9M0. 360,000 tested, 0.42% active. inhibition, % at 7.94 µM. purified E. coli Lon protease, fluorescence polarization; in the data active means inhibition above about 13%, passing the limit was not always enough;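 further: 0% = enzyme with probe and DMSO and 100% = no enzyme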
TbMetRS inhib: blocks T. brucei methionyl-tRNA synthetase activity; purified T. brucei MetRS, ATP depletion, Kinase-Glo luminescence; inhibition, % at 11.9 µM; 360,000 tested, 0.4% active;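 active means inhibition above a per-plate cutoff of the control wells' mean inhibition plus 3 SD, cut at about 5.5% in these data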;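 further: 0% = DMSO wells median and 100% = median of wells with control inhibitor compound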
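System: purified T. brucei MetRS enzyme / Detection: Kinase-Glo luciferase luminescence reporting remaining unconsumed ATP / Medium: HEPES buffer with MgCl2, KCl, DTT, spermine, BSA, pyrophosphatase / Replication: singlicate, one well per compound / Evaluation: percent inhibition relative to median high and low control wells / Schedule: 2 h aminoacylation at 25 °C after 15 min preincubation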
Active calls of the source: *; x = no result shown; + = active, no number. Most compounds without a hit are left out; they make up all but 1.8% or so of the library.

SMILES	iPSC survival up	SKN-1 inh	PREPL inh	MT1-MMP act inh	eLon inh	TbMetRS inhib
Cc1cnc(NC(=O)CC(C)c2ccccc2)s1 (centres undefined)	0.5	35.1*	-6.0	-6.0	5.9	-0.1
Cc1ccc(CN2CCN(Cc3cn(C)nc3C)CC2CCO)o1 (centres undefined)	22.4*	-2.4	2.4	-1.0	5.4	-0.5
CCOc1ccccc1C(=O)NCCN1CCC(n2c(=O)[nH]c3ccccc32)CC1	0.1	11.5	x	11.0	4.5	-1.4
CNc1ccc(-c2ccccc2CO)cn1	0.1	7.0	x	1.4	1.3	-0.2
Cc1ccccc1NC(=S)NCc1ccc2c(c1)cc(C)n2C	-4.3	23.6	5.8	-5.1	-2.6	0.3
CCN1CCN(c2nc3sc4c(c3c3ncnn23)CC(C)CC4)CC1 (centres undefined)	2.1	64.8*	7.3	-4.1	-6.2	-0.9
COc1ccccc1CCC(=O)N1CCC(n2nccc2NC(=O)C2CCOC2)CC1 (centres undefined)	-0.4	-9.6	9.5	1.3	-1.5	-0.6
Clc1ccc(-c2csc(-c3cccnc3)n2)s1	-0.1	91.9*	8.2	5.2	-0.6	1.4
O=C(Cc1cccs1)NCc1cccc(Cl)c1	-0.2	1.4	x	1.9	0.0	1.7
CCN(CC)c1ccc2c(-c3ccc(S(=O)(=O)O)cc3S(=O)(=O)[O-])c3ccc(=[N+](CC)CC)cc-3oc2c1	0.1	66.4	+	-43.2	+	-3.2
N#Cc1c(N2CCN(c3ccc(F)cc3)CC2)nc(N)c2c(N)nc3c(c12)CC(=O)N3C1CC1	-0.4	9.2	x	0.6	-1.7	-0.5
Nc1c(N)c2ccccc2oc1=O	0.3	9.2	-1.3	2.2	1.0	-0.1
Nc1ccc2nc(N3CCOCC3)sc2c1	-0.7	-0.7	46.5*	-4.2	3.3	-0.7
CCN(CC(=O)Nc1ccc([N+](=O)[O-])cc1OC)CC(=O)NC(C)(C)C	-1.2	1.9	-3.2	1.0	-1.9	-0.3
O=C(Nc1nnc([C@@H]2C[C@H](O)[C@@H](CO)O2)s1)NC1CCCCC1	7.6	17.4	x	-0.6	-7.3	0.1
CCOC(=O)NCc1ccc2c(c1)cc(C)n2C	1.4	52.5*	19.5	32.6	4.0	-0.7
CCOc1ccc(CNC(=S)N/N=C\c2ccc([N+](=O)[O-])cc2)cc1	-2.9	9.4	5.7	0.1	2.5	-0.5
CCOCCCNC(=O)/C(C#N)=C/c1ccc([N+](=O)[O-])o1	28.7*	24.7	-31.9	12.2	-35.3	1.1
COc1ccccc1-c1c(C(F)(F)F)oc2cc(OC(=O)c3cccc([N+](=O)[O-])c3C)ccc2c1=O	-2.5	35.8*	-1.6	3.5	-11.4	0.0
CCCCCc1c(-c2ccc(OC)cc2)ncn1CCc1ccccc1OC	-1.2	7.5	x	10.6	-1.2	-0.6
O=c1[nH]c2cc(Cl)c(Br)cc2o1	3.3	35.4*	x	0.6	1.6	-0.3
Brc1ccsc1-c1csc(-c2ccncc2)n1	-0.4	39.8*	3.1	-1.7	1.8	-0.1
COc1cccc(NC(=O)CN(C)C(=O)c2cc3c(s2)CCCC3)c1	-0.4	-6.2	17.1	-3.4	-1.9	-0.5
Cc1ccc(C(=O)O/N=C(\c2ccccc2)c2ccncc2)cc1	0.6	7.2	88.3*	3.0	5.6	0.7
CC1=NN(Cc2ccccc2)C(=O)/C1=C\c1ccc(N(C)C)cc1	0.0	34.0*	10.8	6.1	-12.7	-0.6
SMILES	iPSC survival up	SKN-1 inh	PREPL inh	MT1-MMP act inh	eLon inh	TbMetRS inhib
COC(=O)c1c(C)[nH]c(O)c1C=Nc1ccc(C#N)cc1	-3.0	46.4*	5.6	-6.3	10.3	-0.6
Brc1ccc(Oc2nnnn2-c2ccccc2)cc1	-0.5	36.8*	1.7	1.7	-4.6	-0.8
CCCC(=O)O/N=C(\c1ccccc1)c1ccncc1	0.2	-0.6	2.3	0.5	0.4	-0.5
CCOC(=O)CNC(=O)N1C[C@H]2CON(C)[C@H]2C[C@H]1c1ccccc1Br	-1.8	8.2	x	1.4	-6.6	-0.3
Brc1cccc(-c2nc(-c3ccncc3)no2)c1	-0.5	76.7*	-7.5	-2.7	-8.7	-0.8
COc1ccc(C2/C=C\CN(Cc3ccncc3)CC(=O)N2Cc2ccc(F)cc2)cc1 (centres undefined)	1.6	-7.3	3.1	-7.3	-0.8	-0.1
CCOc1ccc(-c2nc(N)ncc2Oc2cccc(OC)c2)c(O)c1	-2.4	37.2*	11.9	-2.8	5.8	-0.6
Cc1ccc(NC(=O)C2(C)CCN2C(=O)Cc2ccc(C(C)C)cc2)cc1 (centres undefined)	-0.9	-2.5	x	-4.1	-2.1	-0.3
CC(C)c1cccc(C(C)C)c1NC(=O)Cn1c(=O)cnc2ccccc21	0.3	-8.3	-5.0	-2.9	7.4	-0.1
COc1ccccc1NC(=O)Cn1cc(C(=O)C(=O)N2CCOCC2)c2ccccc21	-0.5	16.0	2.9	-2.3	-7.1	0.0
CCOC(=O)c1cc(-c2ccco2)nc2c1c(C)nn2-c1ccccc1	-2.8	39.5*	2.6	3.6	-6.4	-0.5
Cn1nc(C(=O)Nc2nc3ccccc3[nH]2)ccc1=O	-1.1	1.0	6.7	6.6	2.9	-0.6
COc1ccc(OC)c(N(CC(=O)NCc2ccccn2)S(C)(=O)=O)c1	4.7	2.7	1.4	-6.2	31.0*	-1.9
Cc1ccc(OCc2ccc(C(=O)Nc3nccs3)o2)cc1C	-1.5	55.6*	-15.2	1.5	-3.0	0.1
CCCC1OC23CCCCC2C(C#N)(C(=N)O3)C1(C#N)C#N (centres undefined)	0.0	37.8	2.5	-14.7	14.5	0.1
O=C(Cn1c(C(F)(F)F)nc2ccccc21)c1ccc(F)cc1	-2.7	35.4*	15.4	0.8	-0.3	-0.4
COCCn1c(SCC(=O)Nc2cccc(C)c2)nnc1C(C)C	-1.6	37.1*	8.0	2.9	1.3	-0.7
N[C@@H](Cc1ccccc1)C(=O)N1CCC(C(=O)N[C@@H](CCC(=O)O)C(=O)O)CC1	-0.6	-19.8	8.1	-1.3	1.9	-0.7
Cc1cc(/C=C(\C#N)C(=O)Nc2ccc(F)cc2)c(C)n1-c1ccc(N2CCOCC2)c([N+](=O)[O-])c1	-2.6	38.5*	20.8	3.8	10.7	0.3
COc1ccc(C2CC(=O)Nc3ccccc3S2(=O)=O)cc1OC (centres undefined)	2.4	-3.2	6.6	-0.4	-5.5	-0.7
O=C(Nc1ccc(Cl)cc1N1CCOCC1)C1CCCO1 (centres undefined)	-0.4	1.5	7.7	-1.0	-8.9	-0.4
COc1cc(/C=N/N(CCO)C2=NS(=O)(=O)c3ccccc32)cc(OC)c1OC	0.9	35.3*	14.7	-1.6	2.8	0.1
Cc1cc(C)c(S(=O)(=O)NCc2ccccn2)c(C)c1	-0.5	5.2	-6.9	-2.5	0.4	-0.3
O=C1c2ccccc2C(=O)c2c([N+](=O)[O-])ccc(O)c21	-0.3	37.4*	28.9	58.9	2.5	-0.3
